SKN-1 block = suppressors of acrylamide-induced Pgst-4::GFP reporter in worms, primary screen, SKN-1 inhibitor project, whole organism, uHTS, GFP/RFP fluorescence ratio, strain VP596; inhibition, % at 21.8 µM; C. elegans VP596 Pgst-4::GFP/RFP ratio, 24 h; 360,000 compounds, 0.49% hits;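 active = interference check ratio from 0.5 to 1.5 plus GFP to RFP signal ratio inhibition reaching or exceeding a fixed threshold, cut at about 30% in these data, passing the limit was not always enough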
Rpn11 block = Rpn11 (PSMD14) deubiquitinase inhibitors, primary screen, biochemical, fluorescence polarization, uHTS; inhibition, % at 20 µM; 26S proteasome non-ATPase regulatory subunit 14 (Homo sapiens), O00487; human 26S proteasome, Ub4-pepOG fluorescence polarization; 20S core pre-blocked with epoxomicin; 360,000 compounds, 0.59% hits;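 active = inhibition at 20 µM, scaled to each plate's controls, above about 33%, limit read from the data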
DNMT1 block = human DNMT1 methyltransferase inhibitors, primary screen, biochemical, molecular beacon, fluorescence, HinP1I cleavage, uHTS; inhibition (reported as % activation of signal), % at 10 µM; 360,000 compounds, 0.83% hits; AID 588458, 2011; in the data active = inhibition above about 50%
Target sequence (P26358 504-1616 limits assumed): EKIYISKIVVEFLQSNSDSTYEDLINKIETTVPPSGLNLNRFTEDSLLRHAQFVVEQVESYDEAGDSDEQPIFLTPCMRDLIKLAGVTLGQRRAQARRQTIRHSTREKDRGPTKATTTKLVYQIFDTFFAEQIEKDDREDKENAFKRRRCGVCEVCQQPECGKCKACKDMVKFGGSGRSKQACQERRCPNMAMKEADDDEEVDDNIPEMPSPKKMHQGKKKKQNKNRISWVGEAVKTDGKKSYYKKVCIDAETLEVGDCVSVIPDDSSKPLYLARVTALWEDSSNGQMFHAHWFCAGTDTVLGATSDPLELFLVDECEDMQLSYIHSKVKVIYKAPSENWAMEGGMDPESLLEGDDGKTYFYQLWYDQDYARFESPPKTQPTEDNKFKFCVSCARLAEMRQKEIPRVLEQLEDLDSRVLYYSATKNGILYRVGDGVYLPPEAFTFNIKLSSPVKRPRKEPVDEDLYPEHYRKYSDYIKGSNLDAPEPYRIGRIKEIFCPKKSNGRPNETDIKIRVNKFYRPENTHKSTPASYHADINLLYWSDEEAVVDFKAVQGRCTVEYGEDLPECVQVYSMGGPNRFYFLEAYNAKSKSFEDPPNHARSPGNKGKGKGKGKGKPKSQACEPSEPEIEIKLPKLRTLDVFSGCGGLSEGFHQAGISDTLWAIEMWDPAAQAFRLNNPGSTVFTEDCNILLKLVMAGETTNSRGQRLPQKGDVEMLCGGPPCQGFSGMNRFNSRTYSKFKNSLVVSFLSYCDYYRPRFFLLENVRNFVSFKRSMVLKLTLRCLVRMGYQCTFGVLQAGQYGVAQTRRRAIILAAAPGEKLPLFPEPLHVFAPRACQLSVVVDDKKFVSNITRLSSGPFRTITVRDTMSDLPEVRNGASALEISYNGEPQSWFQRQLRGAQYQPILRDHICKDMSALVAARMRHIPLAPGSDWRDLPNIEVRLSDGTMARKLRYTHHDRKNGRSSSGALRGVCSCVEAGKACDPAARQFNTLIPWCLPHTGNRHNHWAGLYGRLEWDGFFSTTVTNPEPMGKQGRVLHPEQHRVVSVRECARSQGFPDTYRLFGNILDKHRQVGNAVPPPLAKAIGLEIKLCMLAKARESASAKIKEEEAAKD
SUMO1-SIM PPI = modulators of SUMO1 protein-protein interactions, primary screen, biochemical, uHTS. inhibition, % at 20 µM. SUMO1 binding to a labelled peptide, TR-FRET, 1 h. 360,000 compounds, 0.33% hits. AID 602429, 2012. Small ubiquitin-related modifier 1 (Homo sapiens), P63165; in the data active = inhibition above about 37%
MT1-MMP act inh = blockers of MT1-MMP proenzyme processing, primary screen, HT1080 RFP-PRO-GFP cells, GFP/RFP fluorescence. GFP/RFP ratio fluorescence, overnight; percent of plate control window, DMSO zero. GFP/RFP ratio change, % at 20 µM. Matrix metalloproteinase-14 (Homo sapiens), P50281. AID 651647, 2012. 360,000 compounds, 0.061% hits;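 active = GFP/RFP ratio change of at least 30% with cell ATP level not reduced by more than half and red fluorescence within 50% of control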
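Read-out: GFP/RFP fluorescence ratio; Test system: RFP-PRO-GFP reporter HT1080 cells; Compound dosing: single-point 20 µM compound, 1% DMSO; Times: overnight compound exposure at 37 °C.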
CSN deneddyl inh = inhibitors of CSN-mediated cullin deneddylation, primary screen, biochemical, fluorescence polarization, uHTS; inhibition, % at 12.5 µM; 360,000 compounds, 0.38% hits; Purified CSN, SCF-Nedd8-OG deneddylation; AID 651999, 2013; COP9 signalosome complex subunit 5 (Homo sapiens), Q92905;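 active = pattern-corrected inhibition above about 35%, with an unprinted fluorescence ratio check between 0.5 and 1.5, limit read from the data, passing the limit was not always enough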;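 note: 0% = enzyme with substrate and 100% = substrate without enzyme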
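Material: human Csn5 produced in HEK293T cells; Input: enzyme 0.24 nM; Reagent: SCFSkp2-Nedd8OG substrate at 10 nM final; Dosing: 12.5 µM compound; Incubation: 90 min reaction at room temperature; Detection: fluorescence polarization of the substrate; Evaluation: % inhibition of substrate cleavage by Csn5; Control set: substrate-only high control, full reaction low control.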
DNMT1 interf DR = spectral interference with molecular beacon fluorescence, dose response, artefact control for DNMT1 inhibitor project, biochemical, fluorescent molecular beacon; AID 602382, 2012; 200 tested, under 10 active; shares compounds with DNMT1 block; spectral interference counter-screen; IC50, µM; call rule not given here
DNMT1 inh conf = DNMT1 methyltransferase inhibitor retest, confirmation, biochemical, molecular beacon, fluorescence, single concentration; shares compounds with DNMT1 block; DNMT1 molecular beacon HinP1I cleavage; inhibition, % at 10 µM; 2,300 compounds, 8% hits; AID 602385, 2012;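 active = average inhibition of at least 30% in the single-concentration confirmation test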
Beacon interf = beacon fluorescence artifact counter-screen. shares compounds with DNMT1 block. DNMT1 molecular beacon spectral interference counterscreen, fluorescence 485/520. activation (fluorescence interference), % at 10 µM. 2,300 compounds, 1% hits;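 active = activation of at least 30% at 10 µM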;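 note: DNMT1 catalytic domain with a HinP1I cleavage step and a FAM/dabcyl DNA beacon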
Rpn11 inh conf = Rpn11 (PSMD14) deubiquitinase inhibitors, confirmation, biochemical, fluorescence polarization, single concentration; purified human 26S proteasome, Ub4-pepOG fluorescence polarization; proteasome pretreated with epoxomicin; 1,900 compounds, 29% hits; AID 602318, 2012; inhibition, % at 20 µM; shares compounds with Rpn11 block
MMP-2 inh = MMP-2 enzyme inhibition, confirmation, counter-screen for RPN11 inhibitor project, biochemical, fluorescence, single concentration; shares compounds with Rpn11 block; recombinant MMP-2, FRET peptide cleavage fluorescence; inhibition, % at 20 µM; 1,900 compounds, 4% hits; AID 602330, 2012;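 note: human MMP-2 activated beforehand with APMA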
Thrombin FP = bovine thrombin protease inhibition, confirmation, counter-screen for Rpn11 inhibitor project, biochemical, fluorescence polarization, single concentration. inhibition, % at 20 µM. shares compounds with Rpn11 block. bovine thrombin cleavage of Ub4-pepOG. 1,900 compounds, 13% hits;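 active = mean inhibition at least 40% at 20 µM, or signal 3 deviations below plate average, so some actives read negative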;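 note: plate controls were thrombin with DMSO for no effect and buffer wells lacking thrombin for full effect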
The depositor's hits bear a star; i = inactive; · = no result shown. Shown are actives, neighbours in structure and some others; about 2.3% of the full set was active somewhere. Cut-off read from the data, not from the text of the source, unless noted: active = inhibition above about 40%; inactive = the rest.

SMILES	SKN-1 block	Rpn11 block	DNMT1 block	SUMO1-SIM PPI	MT1-MMP act inh	CSN deneddyl inh	DNMT1 inh conf	Beacon interf	Rpn11 inh conf	MMP-2 inh	Thrombin FP	others
Cn1c2ccccc2c(=O)c2c(=O)n(C3CCCCCC3)c(C3CCCCC3)nc21	19.2	145.5*	67.7*	-6.6	-14.1	-5.2	0.5	-5.1	-3.9	-40.0	-6.9
COc1cc(-c2cnc3c(NC=O)cc(-c4ccsc4)cn23)cc(OC)c1OC	10.6	18.4	-9.6	-7.2	-2.7	16.2	·	·	·	·	·
COC(=O)c1sc(NC(=O)/C=C/c2ccccc2Cl)nc1C	2.7	55.4*	61.9*	30.0	3.8	23.3	2.6	0.2	1.4	-5.6	-12.2
O=C(c1cc(-c2ccccc2)on1)N(Cc1cccnc1)C(c1ccccn1)c1nc2ccccc2[nH]1 (stereo not drawn)	15.1	-9.1	-6.1	-8.5	0.2	-0.8	·	·	·	·	·
CCOCCCn1c(SCC(=O)N2CCOCC2)nc2ccccc2c1=O	7.7	5.0	1.4	-5.6	-1.8	6.5	·	·	·	·	·
NS(=O)(=O)c1ccc(NC(=O)c2cccc(N3C(=O)c4ccccc4C3=O)c2)cc1	0.7	79.0*	54.9*	93.6*	2.0	32.6	7.5	2.1	81.8*	i	-11.8
Oc1c(CN2CCOCC2)cc(CN2CCOCC2)cc1CN1CCOCC1	-9.9	43.5*	87.3*	4.2	0.8	2.5	1.3	4.5	3.0	-18.8	2.6
C(=C\c1ccccc1)/CN1CCN(C(c2cc3ccccc3o2)c2nnnn2C2CCCCC2)CC1 (stereo not drawn)	12.4	-0.8	-22.8	1.9	0.5	0.9	·	·	·	·	·
Clc1ccc(/C=N\Nc2ccccc2)cc1	3.0	2.8	-3.8	-6.9	-1.9	4.8	·	·	·	·	·
Cc1cccc(C(=O)Nc2ccc(N3CCN(c4ccc(C(F)(F)F)cn4)CC3)nc2)c1	-6.1	46.4*	70.3*	1.1	1.1	1.5	0.5	2.3	-8.9	-39.0	3.8
O=C(Nc1ccc(F)cc1)Nc1ccc(Oc2ncnc3cc(Cl)ccc23)nc1	-2.2	11.2	30.5	-2.1	-1.1	2.5	·	·	·	·	·
CCCCCCSc1ccc(-c2nc3ccc(Cl)cn3c2NCCCC)cc1OC	-1.9	35.7*	78.9*	-1.0	7.1	4.3	0.9	1.9	-10.6	18.0	-13.5

Screening results as filed in PubChem BioAssay.
